{"data": "Measured values of several laboratories", "target": "Testis-specific serine/threonine-protein kinase 1 (TSSK1B, Homo sapiens, UniProt Q9BXA7)", "Residues used in one study (Q9BXA7 1-367)": "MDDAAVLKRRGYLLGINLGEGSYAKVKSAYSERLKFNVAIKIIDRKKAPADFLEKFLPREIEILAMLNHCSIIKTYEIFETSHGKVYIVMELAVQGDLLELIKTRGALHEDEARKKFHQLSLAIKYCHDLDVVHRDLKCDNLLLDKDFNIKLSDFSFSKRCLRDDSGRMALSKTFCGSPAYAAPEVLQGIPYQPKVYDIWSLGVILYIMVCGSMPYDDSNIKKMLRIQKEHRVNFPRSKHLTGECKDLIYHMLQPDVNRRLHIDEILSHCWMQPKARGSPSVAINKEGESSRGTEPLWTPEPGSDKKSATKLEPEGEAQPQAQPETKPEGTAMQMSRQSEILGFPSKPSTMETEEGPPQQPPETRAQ", "note": "Compare with care: the assays were run in different laboratories."}
{"SMILES": "COc1cnc(Nc2cccc(S(N)(=O)=O)c2)nc1N1CCN(c2ccccc2)C(=O)C1", "observed": "binding", "technique": "competition with immobilised ligand", "tested at": "1 µM", "remaining binding [%]": 92}
{"SMILES": "C=CC(=O)N1CCC(C(=O)NCC(=O)N2CCN(c3nc(-c4cnc(N)nc4C(F)F)nc(N4CCOCC4)n3)CC2)CC1", "observed": "binding", "technique": "competition with immobilised ligand", "tested at": "1 µM", "remaining binding [%]": 95}
{"SMILES": "NS(=O)(=O)c1cc(NC(=O)Cc2ccccc2)ccc1Oc1cccc(Cl)c1", "observed": "cell-free assay", "technique": "competition with immobilised ligand", "tested at": "1 µM", "remaining binding [%]": 100}
{"SMILES": "Cc1cnc(Nc2ccc(C(=O)N3CCC(N4CCCC4)CC3)cc2)nc1-c1cc2ccccc2s1", "observed": "binding", "technique": "competition with immobilised ligand", "tested at": "1 µM", "remaining binding [%]": 85}
{"SMILES": "O=C(NCC1CCOCC1)c1n[nH]cc1NC(=O)c1c(F)cccc1F", "observed": "binding", "technique": "competition with immobilised ligand", "tested at": "1 µM", "remaining binding [%]": 97}
{"SMILES": "CN(c1nccc(-c2cnn3ncccc23)n1)C1CC1", "observed": "binding", "tested at": "1 µM", "remaining binding [%]": 100}
{"SMILES": "Cn1cc(Cl)c2c(Oc3c(F)cc(Nc4cc(Cl)nc(N)n4)cc3F)ccnc21", "observed": "cell-free assay", "technique": "competition with immobilised ligand", "tested at": "0.1 µM", "remaining binding [%]": 100}
{"SMILES": "C[C@@H](c1ccc(-n2cnc3c(N)ncnc32)cc1)N1CCc2nn(C)c(Cc3ccccc3)c2C1=O", "observed": "binding", "technique": "competition with immobilised ligand", "tested at": "0.1 µM", "remaining binding [%]": 100}
{"SMILES": "COc1cnc(Nc2cccc(S(N)(=O)=O)c2)nc1N1CCN(c2ccccc2)CC1", "observed": "binding", "technique": "competition with immobilised ligand", "tested at": "1 µM", "remaining binding [%]": 100}
{"SMILES": "CCN1CCN(Cc2ccc(C(=O)Nc3ccc(C)c(Oc4ccc5c(c4)CC(=O)N5)c3)cc2C(F)(F)F)CC1", "observed": "binding", "technique": "competition with immobilised ligand", "tested at": "1 µM", "remaining binding [%]": 93}
{"SMILES": "COc1ccnn2ncc(-c3ccnc(N(C)C)n3)c12", "observed": "binding", "tested at": "1 µM", "remaining binding [%]": 100}
{"SMILES": "CCC(=N\\O)/C(C)=C/c1ccc(F)cc1", "observed": "cell-free assay", "technique": "competition with immobilised ligand", "tested at": "1 µM", "remaining binding [%]": 82}
{"SMILES": "Nc1ncc2c(n1)-c1c([nH]c3ccc(C#CC4CC4)cc13)CCCC2", "observed": "binding", "technique": "competition with immobilised ligand", "tested at": "1 µM", "remaining binding [%]": 100}
{"SMILES": "COc1ccc2c(c1)O[C@@H](c1ccc(OC)c(OC)c1)C[C@H]2NC(=O)C1(c2ccc3c(c2)OC(F)(F)O3)CC1", "observed": "cell-free assay", "technique": "competition with immobilised ligand", "tested at": "1 µM", "remaining binding [%]": 100}
{"SMILES": "CC1CCCN1c1nccc(-c2cnn3ncccc23)n1 (centres unmarked)", "observed": "binding", "tested at": "1 µM", "remaining binding [%]": 100}
{"SMILES": "COc1ccc2cc(OCC3(C(=O)O)CN(C(=O)c4ccc(F)cc4)C3)ccc2c1", "observed": "cell-free assay", "technique": "competition with immobilised ligand", "tested at": "1 µM", "remaining binding [%]": 100}
{"SMILES": "O=C(c1ccc(Nc2nccc(-c3cc4ccccc4s3)n2)cc1)N1CCC(N2CCCC2)CC1", "observed": "binding", "technique": "competition with immobilised ligand", "tested at": "1 µM", "remaining binding [%]": 100}
{"SMILES": "Cc1cnn2ncc(-c3ccnc(N(C)C)n3)c2c1", "observed": "binding", "tested at": "1 µM", "remaining binding [%]": 100}
{"SMILES": "O=C(c1ccc(Nc2ncc(Cl)c(-c3cc4ccccc4s3)n2)cc1)N1CCC(N2CCCC2)CC1", "observed": "binding", "technique": "competition with immobilised ligand", "tested at": "1 µM", "remaining binding [%]": 85}
{"SMILES": "O=C(N1CCS(=O)(=O)CC1)N1C[C@H](c2ccc(OC(F)(F)F)cc2)C[C@H](c2nc(C3CC3)no2)C1", "observed": "cell-free assay", "technique": "competition with immobilised ligand", "tested at": "1 µM", "remaining binding [%]": 95}
{"SMILES": "c1cnn2ncc(-c3ccnc(N4CCC45COC5)n3)c2c1", "observed": "binding", "tested at": "1 µM", "remaining binding [%]": 65}
{"SMILES": "c1cncc(-c2cccc(Nc3nccc(NC4CCCCC4)n3)c2)c1", "observed": "binding", "technique": "competition with immobilised ligand", "tested at": "10 µM", "remaining binding [%]": 60}
{"SMILES": "N[C@H]1CCN(c2nccc(-c3cnn4ncccc34)n2)C1", "observed": "binding", "tested at": "1 µM", "remaining binding [%]": 100}
{"SMILES": "C[C@@H]1CN(c2ccc3ncc(-c4ccc5[nH]nc(C6CC6)c5c4)n3n2)C[C@H](C)O1", "observed": "binding", "technique": "competition with immobilised ligand", "tested at": "0.5 µM", "remaining binding [%]": 100}
{"SMILES": "O=C(O)[C@@H]1[C@@H](Cn2nnc3ccccc3c2=O)CC[C@H]1C(=O)c1ccc(OCCC2CCOCC2)cc1", "observed": "cell-free assay", "technique": "competition with immobilised ligand", "tested at": "1 µM", "remaining binding [%]": 100}
{"SMILES": "C[C@@H]1CCN(c2nccc(-c3cnn4ncccc34)n2)C1", "observed": "binding", "tested at": "1 µM", "remaining binding [%]": 100}
